Assay outcomes from PubChem.
Hits are enriched below; roughly 9.2% of the tested compounds scored in any of these assays.
ERb coact inh = inhibitors of ERβ-SRC1 coactivator interaction, primary screen, biochemical, TR-FRET, ERβ LBD, SRC-1 peptide; Estrogen receptor beta (Homo sapiens), Q92731; TR-FRET ER-beta LBD / SRC1-Cy5 peptide binding; receptor agonist-loaded with 1 µM estradiol; inhibition, % at 25.6 µM; 86,000 tested, 1.3% active; AID 633, 2007;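 active = compounds whose percent inhibition of the receptor-coactivator binding signal exceeds about 50% in the single-dose screen, limit read from the data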
Target sequence (Q92731 whole entry, looked up, the tested form may be a part): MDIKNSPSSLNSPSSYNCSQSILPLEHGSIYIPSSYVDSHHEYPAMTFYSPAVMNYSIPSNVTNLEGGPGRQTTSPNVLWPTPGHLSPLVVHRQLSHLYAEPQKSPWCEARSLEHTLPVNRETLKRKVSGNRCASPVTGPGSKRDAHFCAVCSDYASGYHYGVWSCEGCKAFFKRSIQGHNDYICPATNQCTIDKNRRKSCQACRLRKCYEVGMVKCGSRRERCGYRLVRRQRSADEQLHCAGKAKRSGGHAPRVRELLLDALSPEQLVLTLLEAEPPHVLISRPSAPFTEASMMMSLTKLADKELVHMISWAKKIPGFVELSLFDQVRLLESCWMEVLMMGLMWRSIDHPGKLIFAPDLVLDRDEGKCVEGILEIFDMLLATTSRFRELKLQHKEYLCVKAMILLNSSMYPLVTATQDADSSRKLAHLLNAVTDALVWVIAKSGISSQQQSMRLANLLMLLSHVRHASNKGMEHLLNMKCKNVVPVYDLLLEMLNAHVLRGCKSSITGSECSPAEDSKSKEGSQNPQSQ
H69AR growth 86K = proliferation blockers of H69AR lung cancer cells, primary screen, cell-based, human, 86K library | AID 598, 2007 | H69AR lung tumor viability, ATP luminescence, 72 h; hits give low values | viability, % at 10 µM | 85,000 tested, 6% active;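 active = viability at or below 40%; inactive = viability above 40%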;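 note: multidrug resistant small cell line overexpressing MRP-1 efflux transporter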
Fibroblast inh = antiproliferative effect on LL 47 fibroblasts – human, LL 47 cells, CellTiter-Glo luminescence, primary screen; LL 47 human lung fibroblast viability, ATP luminescence; hits give low values; viability, % at 10 µM; AID 719, 2007; 85,000 tested, 1.1% active;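 active = viability at or below 50% in the single dose screen; inactive = viability above 50%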;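 note: compound exposure lasted 72 h before the ATP readout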
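test system = LL 47 human lung fibroblasts | amount = 1,150 fibroblasts seeded per well | medium = 15% FBS in IMEM | times = overnight cell rest, 72 h compound treatment at 37 °C | measured by = CellTiter-Glo luminescence measuring cellular ATP | read-out = viability percentage against median untreated-cell control | benchmarks = cell-only wells, no compound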
ERa coact pot = enhancers of ERα–SRC-1 coactivator binding, primary screen, biochemical, TR-FRET, ERα LBD, low estradiol; Estrogen receptor (Homo sapiens), P03372; TR-FRET ERalpha-LBD/SRC-Cy5 coactivator binding, 2 h; 100 = basal binding, no effect; coactivator binding (% of control), % at 25.6 µM; 86,000 tested, 1.3% active; AID 639, 2007; in the data active = activity above about 200%;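 note: binding measured in presence of low estradiol as agonist stimulus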
HUVEC prolif 384 = inhibitors of HUVEC proliferation, primary screen, cell-based, 384-well; CellTiter-Glo luminescence, 72 h; hits give low values; 86,000 tested, 1.1% active; viability, % at 10 µM (by protocol); AID 648, 2007;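 active = viability at or below 30%; inactive = viability above 30%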
ERa SRC1 inh = ERα–SRC-1 coactivator interaction inhibitors, primary screen, biochemical, TR-FRET, ERα LBD, estradiol-bound | TR-FRET ER-alpha LBD / SRC-1 peptide | inhibition, % at 25.6 µM | 86,000 tested, 1.7% active | AID 629, 2007; in the data active = inhibition above about 50%
Large screens that a line does not name were inactive; [ ] = another dose, or the depositor's remark.

COc1ccc(C2=Nn3c(nnc3-c3ccncc3)SC2)cc1	none
O=C(CSc1nc2ccccc2c(=O)[nH]1)c1ccc(O)c(O)c1	ERb coact inh 66, ERa SRC1 inh 59[fluorescence artefact?]
CC(CCc1ccccc1)NC(=O)CSc1nc(N)cc(N)n1 (configuration not stated)	none
CC(C(=O)NCC1CCCO1)n1cccc1C(=O)c1ccccc1 (configuration not stated)	none
Clc1ccc(N=c2ssnc2Cl)cc1	H69AR growth 86K 1.9
Cc1cc(C)cc(OCc2nnc(SCC(=O)c3ccc(Br)cc3)o2)c1	ERa coact pot 202
Clc1ccccc1CSc1ncccn1	none
C=C(C)c1cccc(C(C)(C)NC(=O)N2CCN(CC(N)=O)CC2)c1	none
O=C(CCc1nc(-c2ccccc2F)no1)NC1CCCCC1	none
CCN1CCN(c2nc3ccccc3nc2C(C#N)C(=O)OC2CCCCC2)CC1 (configuration not stated)	none
COc1cccc(/C=C/C(=O)c2c(O)cc(C)oc2=O)c1O	H69AR growth 86K 4.0
Fc1ccc(CNc2ncnc3c2cnn3-c2ccccc2)cc1	H69AR growth 86K 36.5
CC(C)Oc1ccc(C(=O)N(Cc2ccco2)C2CCS(=O)(=O)C2)cc1 (configuration not stated)	none
CC(C)(C)n1ncc2c(=O)n(CC(=O)NCc3ccc(F)cc3)cnc21	H69AR growth 86K 21
c1ccc(-c2cc3n(c2)CCc2ccccc2-3)cc1	none
COc1cc(NC(=O)Nc2ccccc2)c(OC)cc1NC(=O)CN1CCCCC1	HUVEC prolif 384 12
CC(C)OCCCNc1ncnc2c1cnn2-c1ccccc1	none
Cc1ccc(C(=O)C(C(=O)/C=C/c2ccccc2)=C2SCCCS2)cc1	H69AR growth 86K 2.3, Fibroblast inh 32, HUVEC prolif 384 23
Cc1cc2cc(CN(Cc3ccco3)C(=O)NCc3ccccc3)c(=O)[nH]c2cc1C	none
CC(=O)Nc1nnc(SCC(=O)N2CCN(Cc3ccccc3)CC2)s1	none
CC1CC(C(F)(F)F)n2nc(C(=O)O)cc2N1 (configuration not stated)	none
COc1cc(C(=O)Oc2ccc3c(c2)OCC3=O)cc(OC)c1OC	none
CCc1ccc(NC(=O)c2ccc3c(c2)C(=O)N(Cc2ccco2)C3=O)cc1	none
CCC(C)NC(=O)CSc1nc2ccc(N3CCOCC3)cc2c(=O)n1CCc1ccccc1 (configuration not stated)	H69AR growth 86K 38
CCCn1c(CNc2ccccc2O)nc2ccccc21	H69AR growth 86K 26.8
CC(C)(C)c1ccc(-c2nnc3sc(-c4ccccn4)nn23)cc1	ERa coact pot 262
Cc1ccc(NC(=O)C2CCCN2S(=O)(=O)c2ccc(F)cc2)c(C)c1 (configuration not stated)	none
N#Cc1c(-c2ccc(Cl)cc2)ccn2nc(C3CCCCC3)nc12	H69AR growth 86K 31.3
Cc1oc2nc(SCC(=O)NCCCO)nc(N)c2c1C	ERb coact inh 64
O=C(OCc1ccc(F)cc1Cl)c1ccccn1	none
C#CCn1c(=NC(=O)c2ccc(Br)s2)sc2cccc(OC)c21	H69AR growth 86K 2.6, Fibroblast inh 38, ERa coact pot 333[fluorescence artefact?], ERa SRC1 inh 57[fluorescence artefact?]
Cc1cccc(N2CCN(C(=O)c3cc4c(=O)n(C)c5ccccc5c4n3C)CC2C)c1 (configuration not stated)	none
O=c1c(/C=C(\O)c2ccccc2)nc2ccccc2n1-c1ccccc1	H69AR growth 86K 39
CCc1ccccc1NS(=O)(=O)c1ccc(SC)cc1	ERa SRC1 inh 66.3[fluorescence artefact?] (no result: Fibroblast inh)
CCOc1ccc(NC(=O)CN2CCN(C3c4ccccc4-c4ccccc43)CC2)cc1	H69AR growth 86K 32
